In ChEMBL document CHEMBL3822375, “Preclinical Characterization of 3β-(N-Acetyl l-cysteine methyl ester)-2aβ,3-dihydrogaliellalactone (GPA512), a Prodrug of a Direct STAT3 Inhibitor for the Treatment of Prostate Cancer” (J Med Chem, 2016):
pIC50: −log10 of the molar value.

Legend:
[1] = tested on: Mus musculus; test: Cmax in mouse plasma assessed as galiellalactone level at 10 mg/kg, po by LC-MS/MS analysis; type: ADME, organism-based; set-up: dose 10 mg/kg, route oral; settings: in vivo
Outline: (§1)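 Single dose to mice; oral, iv or ip as listed, in 5% DMSO/50 mM citrate buffer pH 4.0 (dosing solutions 0.5, 2 or 5 mg/mL). Oral dosing at 20 mL/kg. Terminal blood under barbiturate anaesthesia at eight time-points to 8 h, n=3 mice per time-point, EDTA plasma. Acetonitrile precipitation with internal standard, LC-MS/MS against plasma calibration lines. Non-compartmental analysis on mean data, trapezoidal AUC.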

[2] = tested on: Mus musculus; test: AUC (0 to infinity) in mouse plasma assessed as galiellalactone level at 10 mg/kg, po by LC-MS/MS analysis; type: ADME, organism-based; set-up: dose 10 mg/kg, route oral, time infinity; settings: in vivo; outline: as §1
[3] = Chemical stability of the compound in phosphate buffer saline assessed as half life at 10 uM at pH 7.4 by LC-MS/MS analysis; type: physicochemical; settings: phosphate buffered saline
Outline: (§2)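 Compound diluted from DMSO (or methanol) stock to 10 µM, 2% solvent final, n=2. Matrix was 0.1 M PBS pH 7.4, or […] HCl with 2 mg/mL NaCl adjusted to pH 1.2. Mixed on a shaker; sampled at nominal 5, 15, 30 and 60 min plus T=0. LC-MS/MS with internal standard; % remaining relative to T=0. Formation of parent also monitored.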

[4] = tested on: Mus musculus; test: Tmax in mouse plasma assessed as galiellalactone level at 10 mg/kg, po by LC-MS/MS analysis; type: ADME, organism-based; settings: in vivo
[5] = tested on: Mus musculus; test: AUC (0 to t) in mouse plasma assessed as galiellalactone level at 10 mg/kg, po by LC-MS/MS analysis; type: ADME, organism-based; settings: in vivo; outline: as §1
[6] = tested on: Mus musculus; test: Apparent half life in mouse plasma assessed as galiellalactone level at 10 mg/kg, po by LC-MS/MS analysis; type: ADME, organism-based; settings: in vivo; outline: as §1
[7] = Antiproliferative activity against human DU145 cells after 72 hrs by WST-1 proliferation assay; type: functional, cell-based; settings: DU-145, 72 h
Outline: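 Cells in RPMI-1640 (DU145, LNCaP, LNCaP-IL6+) or HAM's F-12 (PC3) with 10% FBS. DU145 and LNCaP-IL6+ seeded at 2 000 cells/well, LNCaP and PC3 at 5 000 cells/well, adhered 24 h, then exposed to compound for 72 h. WST-1 absorbance read at 450 nm with 630 nm reference. Background subtracted; expressed as percent of untreated cells.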

[8] = Half life of compound in acidic buffer at pH 1.2 at 10 uM by LC-MS analysis; type: physicochemical; outline: as §2
[9] = tested on: Hepatocyte; test: Drug level in mouse hepatocytes treated with 3-beta-(N-Acetyl-L-cysteine methyl ester)-2a-beta,3-dihydrogaliellalactone measured after 2 hrs by UPLC-MS analysis; type: ADME, cell-based
Outline: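 Cryopreserved mouse hepatocytes in Celsis InVitro HI medium, pH 7.4, 37 °C, with 10 µM initial compound from DMSO stock. Sampled at 0 and 120 min, quenched with an equal volume of acetonitrile, analysed by UPLC/Q-TOF-MS. Viability checked by Trypan blue.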

Structure (SMILES) | Cmax [1] [ng/mL] | AUC [2] [µg/mL/min] | half-life at 10 µM [3] [h] | Tmax [4] [h] | AUCt [5] [µg/mL/min] | t1/2(app) [6] [h] | half-life at 10 µM [8] [h] | Drug metabolism [9] | pIC50 [7]
COC(=O)[C@H](CS[C@H]1C2C(=O)O[C@@H]3CC[C@H](C[C@@H]1C)[C@]23O)NC(=O)C(C)C (some centres undefined) | 303 | 21 | > 2.5 | 0.5 | 15 | 4.23 | – | – | –
COC(=O)[C@H](CS[C@H]1C2C(=O)O[C@@H]3CC[C@H](C[C@@H]1C)[C@]23O)NC(=O)[C@@H](N)C(C)C (some centres undefined) | 949 | 101 | 1.1 | 0.5 | 97 | 2.15 | – | – | –
C[C@H]1C[C@H]2CC[C@H]3OC(=O)C([C@@H]1SC[C@H](NC(=O)CC[C@H](N)C(=O)O)C(=O)NCC(=O)O)[C@@]23O (some centres undefined) | – | – | > 2.5 | – | – | – | – | – | 5.21

The next lines start with results.

Cmax [1] [ng/mL] | AUC [2] [µg/mL/min] | half-life at 10 µM [3] [h] | Tmax [4] [h] | AUCt [5] [µg/mL/min] | t1/2(app) [6] [h] | half-life at 10 µM [8] [h] | Drug metabolism [9] | Structure (SMILES) | pIC50 [7]
– | – | > 2.5 | – | – | – | – | – | C[C@H]1C[C@H]2CC[C@H]3OC(=O)C([C@@H]1SCCS(=O)(=O)O)[C@@]23O (some centres undefined) | 4.94
788 | 102 | 0.367 | 0.5 | 85 | 4.63 | > 2.5 | – | COC(=O)[C@@H](N)CS[C@H]1C2C(=O)O[C@@H]3CC[C@H](C[C@@H]1C)[C@]23O (some centres undefined) | 5.35
– | – | > 2.5 | – | – | – | – | – | C[C@H]1C[C@H]2CC[C@H]3OC(=O)C([C@@H]1SCc1ccccc1)[C@@]23O (some centres undefined) | 5.01
– | – | 0.9 | – | – | – | 1.9 | metabolite_detected | CC(=O)N[C@@H](CS[C@H]1C2C(=O)O[C@@H]3CC[C@H](C[C@@H]1C)[C@]23O)C(=O)O (some centres undefined) | –
57 | 11 | – | 0.25 | 7.8 | 3.15 | – | – | COC(=O)[C@H](CS[C@H]1C2C(=O)O[C@@H]3CC[C@H](C[C@@H]1C)[C@]23O)NC(=O)c1ccccc1F (some centres undefined) | –
